Calls of active or inactive are those of the source.
Tests used:
Mus musculus [1] = assay: (§1) Reduction of disease index score in myelin oligodendrocyte glycoprotein (35 to 55)-induced C57BL/6J mouse experimental autoimmune encephalomyelitis model of multiple sclerosis at 3 mg/kg, ip administered post CB1 antagonist/inverse agonist AM251 addition dosed on day 6 postimmunization up to 21 day postimmunization measured from day 12 postimmunization; assay type: functional, organism-based
Outline: (§2)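 Female C57BL/6J mice immunized with MOG35-55 were randomly assigned to groups. They received 3 mg/kg i.p. daily from 6 days post-immunization up to 21±1 d.p.i. AM251 or AM630, 1 mg/kg i.p., was given 10 min before each dose for 14 days. Clinical score was recorded daily and as cumulative score, reported as mean ± SEM. Group sizes were 4–9 mice.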

Mus musculus [2] = assay: as §1, with “CB2” for “CB1”, “AM630” for “AM251”; assay type: functional, organism-based; outline: as §2
Mus musculus [3] = assay: Inhibition of demyelination in experimental autoimmune encephalomyelitis C57BL/6J mouse spinal cord at 3 mg/kg, ip by luxol fast blue staining based microscopic analysis; assay type: functional, organism-based
Outline: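 EAE induced in female C57BL/6J mice with MOG35-55, then 3 mg/kg i.p. daily. AM251 or AM630 (1 mg/kg), where used, given 10 min before each dose. Spinal cord white matter stained with Luxol Fast Blue and demyelinated areas assessed by microscopy.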

Mus musculus [4] = assay: Reduction of IBA1 positive cells in white matter anterior fasciculus of experimental autoimmune encephalomyelitis C57BL/6J mouse spinal cord at 3 mg/kg, ip by immunofluorescence assay; assay type: functional, organism-based
Outline: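 Female C57BL/6J mice immunized with MOG35-55 received 3 mg/kg i.p. daily. Spinal cord white matter (anterior fasciculus) was stained for Iba1, with DAPI nuclear counterstain. Iba1-positive cells were counted per optic field. One-way ANOVA with Bonferroni test.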

Mus musculus [5] = assay: Antinociceptive activity in CD-1 mouse assessed as inhibition of formalin-induced early phase pain response at 0.1 to 0.3 mg/kg, ip dosed 10 mins before formalin injection measured every 5 mins for 60 mins in presence of CB1 antagonist/inverse agonist AM251; assay type: functional, organism-based
Outline: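 Male CD-1 mice, n = 6 per group, injected with formalin (1.25% in saline, 30 μL) into the dorsal hind paw. Inhibitor (0.1 or 0.3 mg/kg i.p. in 0.5% DMSO/saline) given 10 min before formalin. Where used, AM251 or AM630 (1 mg/kg i.p.) given 10 min before the inhibitor. Time spent lifting, licking, shaking or flinching the injected paw recorded every 5 min over 60 min.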

Mus musculus [6] = assay: Analgesic activity in CD-1 mouse model of oxaliplatin-induced neuropathic pain assessed as reversal of lowering of threshold to cold stimuli at 10 mg/kg, po coadministered with oxaliplatin for 14 days measured 24 hrs post last dose by cold plate test; assay type: functional, organism-based
[7] = target: T1, Monoacylglycerol lipase ABHD6 (Rattus norvegicus) (UniProt Q5XI64); assay: Inhibition of ABHD6 in rat brain membranes up to 500 nM preincubated for 20 mins followed by fluorophosphonate-rhodamine addition measured after 30 mins by competitive affinity based proteomic profiling assay; assay type: cell membranes; details: Membrane
T1 sequence (whole entry): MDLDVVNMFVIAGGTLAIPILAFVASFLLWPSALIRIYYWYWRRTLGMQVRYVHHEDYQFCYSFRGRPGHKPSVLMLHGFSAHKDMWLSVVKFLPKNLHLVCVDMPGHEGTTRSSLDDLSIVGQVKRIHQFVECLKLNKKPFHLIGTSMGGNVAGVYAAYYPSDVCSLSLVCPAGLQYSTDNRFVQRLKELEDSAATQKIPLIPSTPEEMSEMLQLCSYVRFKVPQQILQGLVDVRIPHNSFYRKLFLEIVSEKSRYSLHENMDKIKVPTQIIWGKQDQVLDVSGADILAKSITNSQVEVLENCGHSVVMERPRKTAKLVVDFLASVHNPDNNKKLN
Outline: (§3)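 Rat brain membranes (1 mg/mL) preincubated with 1–1000 nM inhibitor or DMSO for 20 min at 37 °C. FP-rhodamine then added and incubated a further 30 min at 37 °C. Samples run on SDS-PAGE and serine hydrolase bands quantified by in-gel fluorescence.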

Heart [8] = assay: Cardiotoxicity in Langendorff-perfused Sprague-Dawley rat heart assessed as time duration of cardiac cycle length at 1 uM by ECG analysis (reference value: 238.38 +/- 9.23 milliseconds); assay type: toxicity, tissue-based
Heart [9] = assay: Cardiotoxicity in Langendorff-perfused Sprague-Dawley rat heart assessed as intraventricular conduction time at 0.1 uM by ECG analysis (reference value: 14.26 +/- 0.71 milliseconds); assay type: toxicity, tissue-based, Cardiac ventricle
Heart [10] = assay: Cardiotoxicity in Langendorff-perfused Sprague-Dawley rat heart assessed as time duration of action potential at 0.001 uM by ECG analysis (reference value: 75.65 +/- 0.87 milliseconds); assay type: toxicity, tissue-based
Heart [11] = assay: Cardiotoxicity in Langendorff-perfused Sprague-Dawley rat heart assessed as time duration of action potential at 0.01 uM by ECG analysis (reference value: 75.65 +/- 0.87 milliseconds); assay type: toxicity, tissue-based
Heart [12] = assay: Cardiotoxicity in Langendorff-perfused Sprague-Dawley rat heart assessed as time duration of action potential at 1 uM by ECG analysis (reference value: 75.65 +/- 0.87 milliseconds); assay type: toxicity, tissue-based
Heart [13] = assay: Cardiotoxicity in Langendorff-perfused Sprague-Dawley rat heart assessed as corrected time duration of action potential at 0.01 uM by ECG analysis (reference value: 155.26 +/- 2.96 milliseconds); assay type: toxicity, tissue-based
Cannabinoid receptor 2 = Cannabinoid receptor 2 (Homo sapiens, UniProt P34972); assay: Displacement of [3H]-CP-55940 from human recombinant CB2 receptor expressed in HEK293 cells after 90 mins; assay type: cell-based
Outline: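 Membranes from HEK-293 cells stably expressing human CB1 (Bmax 2.9 pmol/mg) or CB2 (Bmax 6.0 pmol/mg) incubated 90 min at 30 °C with [3H]-CP-55,940: 0.4 nM for CB1, 0.53 nM for CB2. Non-specific binding defined with 10 µM WIN 55212-2.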

Monoglyceride lipase = target: T2, Monoglyceride lipase (Rattus norvegicus, UniProt Q8R431); assay: Inhibition of MAGL in rat brain membranes preincubated for 20 mins followed by fluorophosphonate-rhodamine addition measured after 30 mins by competitive affinity based proteomic profiling assay; assay type: cell membranes, Membrane; outline: as §3
T2 sequence (Q8R431 whole entry): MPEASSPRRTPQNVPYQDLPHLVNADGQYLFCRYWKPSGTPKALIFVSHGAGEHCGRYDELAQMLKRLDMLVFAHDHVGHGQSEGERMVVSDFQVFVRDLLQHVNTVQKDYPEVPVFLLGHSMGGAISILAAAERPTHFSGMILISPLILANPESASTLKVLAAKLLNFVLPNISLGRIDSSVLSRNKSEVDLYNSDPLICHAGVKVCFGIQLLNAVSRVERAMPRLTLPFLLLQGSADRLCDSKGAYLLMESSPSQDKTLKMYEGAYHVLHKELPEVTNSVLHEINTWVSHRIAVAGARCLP

Salmonella typhimurium = assay: Mutagenicity in Salmonella typhimurium TA98 assessed as increase in number of colonies at 1 uM by Ames test; assay type: toxicity, organism-based; details: salmonella enterica subsp. enterica serovar typhimurium
Heart [14] = assay: Cardiotoxicity in Langendorff-perfused Sprague-Dawley rat heart assessed as coronary perfusion pressure at 1 uM (reference value: 57.45 +/- 2.58 mmHg); assay type: toxicity, tissue-based

Chain of Cannabinoid receptor 2 (P34972 whole entry): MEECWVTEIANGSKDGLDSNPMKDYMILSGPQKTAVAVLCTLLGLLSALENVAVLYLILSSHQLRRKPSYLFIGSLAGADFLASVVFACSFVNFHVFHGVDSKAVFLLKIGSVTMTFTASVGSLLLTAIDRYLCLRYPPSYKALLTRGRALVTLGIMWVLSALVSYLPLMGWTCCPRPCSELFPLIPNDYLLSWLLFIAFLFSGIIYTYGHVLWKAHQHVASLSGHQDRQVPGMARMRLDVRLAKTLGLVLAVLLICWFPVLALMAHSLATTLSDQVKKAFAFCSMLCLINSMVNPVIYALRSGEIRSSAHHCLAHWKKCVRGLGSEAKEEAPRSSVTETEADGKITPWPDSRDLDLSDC

O=C1[C@H](c2ccc(F)cc2)[C@@H](c2ccc3c(c2)OCO3)N1C1CCN(C(=O)n2cncn2)CC1 (racemic) [listing 1 of 2 here]
Activity (Mus musculus [1]): inactive | Activity (Mus musculus [2]): inactive | inhibition (Mus musculus [3]): Active | Activity (Mus musculus [4]): Active | inhibition (Mus musculus [5]): inactive | Activity (Mus musculus [6]): Active | inhibition [7]: inactive

O=C1[C@H](c2ccc(F)cc2)[C@@H](c2ccc3c(c2)OCO3)N1C1CCN(C(=O)n2cncn2)CC1 (racemic) [listing 2 of 2 here]
Time (Heart [8]): 235.48 ms | Time (Heart [9]): 13.75 ms | Time (Heart [10]): 76.38 ms | Time (Heart [11]): 76.17 ms | Time (Heart [12]): 76.02 ms | Time (Heart [13]): 156.3 ms | IC50 (Cannabinoid receptor 2): > 10 µM | IC50 (Monoglyceride lipase): 10 nM | Activity (Salmonella typhimurium): Non-toxic | Activity (Heart [14]): 75.19 mmHg
